GAA850 FXN act = FXN promoter activators, primary screen, cell-based, luciferase luminescence, HEK293 lucGAA850; HEK293 lucGAA850 FXN promoter luciferase reporter, 24 h; percent of 10 µM SAHA response; activation, % at 6 µM; AID 540364, 2011; 360,000 compounds, 0.56% hits;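 active = activation above the average of all compounds screened plus 3 SD, cutoff fixed separately per campaign, cut at about 7.5% in these data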
m5-HT2A agonist = mouse Htr2a agonists via beta-arrestin recruitment, primary screen, cell-based, luminescence; 360,000 compounds, 0.66% hits; activation, % at 7.6 µM; CHO-K1 mHTR2A beta-arrestin complementation; percent of 30 µM serotonin response; 5-hydroxytryptamine receptor 2A (Mus musculus), P35363; AID 624169, 2012;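 active = activation above a run cutoff, the mean activation of all tested compounds plus 3 SD, cut at about 14% in these data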
MC4R ag barr = MC4R agonists recruiting beta-arrestin, primary screen, cell-based, luminescence, agonist arm of biased-ligand search; Melanocortin receptor 4 (Homo sapiens), P32245; U2OS MC4R beta-arrestin complementation; percent of melanotan II response, DMSO zero; activation, % at 8.9 µM; 360,000 compounds, 0.98% hits; AID 540308, 2011;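 active = activation above a per-plate cutoff, the mean activation of sample wells on that plate plus 3 SD, cut at about 8% in these data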
Target sequence (P32245 whole entry, looked up): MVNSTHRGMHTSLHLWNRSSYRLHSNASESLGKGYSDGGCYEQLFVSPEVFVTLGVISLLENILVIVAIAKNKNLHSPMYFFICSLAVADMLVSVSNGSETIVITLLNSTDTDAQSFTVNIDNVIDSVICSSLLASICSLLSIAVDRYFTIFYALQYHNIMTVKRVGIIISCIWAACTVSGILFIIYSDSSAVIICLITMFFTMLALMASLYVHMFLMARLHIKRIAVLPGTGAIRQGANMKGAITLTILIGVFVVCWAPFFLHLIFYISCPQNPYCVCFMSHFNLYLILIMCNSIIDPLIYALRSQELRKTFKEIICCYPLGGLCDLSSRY
AHR act = AHR activators, primary screen, cell-based, luminescence, luciferase reporter, human; AID 2796, 2010; AHR-responsive luciferase reporter cells; 320,000 compounds, 2.5% hits; activation, % at 5 µM; in the data active = activation above about 47%
MC4R antagonist = MC4R antagonists of cAMP signaling, primary screen, cell-based, TR-FRET, antagonist arm of biased-ligand search. Melanocortin receptor 4 (Homo sapiens), P32245. MC4R-expressing cells, MTII-stimulated cAMP, LANCE TR-FRET. 360,000 compounds, 0.48% hits. inhibition, % at 6.5 µM;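 active = inhibition above its plate's cutoff, the mean of tested wells on that plate plus 3 SD, cut at about 29% in these data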
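Assay system: human MC4R-expressing U2OS cells; reagent: Melanotan II stimulation of cells; dosing: 6.5 µM single dose; timing: compound 30 min, challenge 1 h, detection 1 h; signal: TR-FRET cAMP assay; replicates: one well per compound, no replicates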
GAA30 FXN cntr = GAA30 FXN promoter activators, confirmation, counter-screen for GAA850 frataxin promoter activator project, cell-based, luminescence, HEK293, lucGAA30, triplicate; activation, % at 6 µM; AID 588350, 2011; HEK293 lucGAA30 FXN promoter luciferase, 24 h; DMSO = 0%, 5 µM ipriflavone = 100%; shares compounds with GAA850 FXN act; 1,900 compounds, 66% hits;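 active = mean activation above the mean of solvent-only control wells plus 3 SD, cut at about 22% in these data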;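 also: counterscreen of GAA850 promoter hits where activity marks nonselective or luminescence artifacts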
GAA850 confirm = FXN GAA850 promoter activators in reporter cells, confirmation, cell-based, luminescence, HEK293 lucGAA850, triplicate. HEK293 lucGAA850 FXN promoter luciferase reporter, 24 h; 100% = activation by SAHA. activation, % at 6 µM. 1,900 compounds, 86% hits. shares compounds with GAA850 FXN act. AID 588351, 2011;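 active = mean activation above a set limit taken from the primary screen, cut at about 8% in these data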
Each line names hits and unclear results; the compound was inactive in the other large screens (follow-up assays come after a bar, where shown). Sampled rows, rich in hits. Any-hit rate of the full collection: about 4.7%.

COc1cc2c(cc1NC(=O)c1cccc([N+](=O)[O-])c1C)oc1ccccc12	none
C=CCn1c2ccccc2c(=O)c2cc(C#Cc3ccccn3)ccc21	GAA850 FXN act 9.0 | GAA30 FXN cntr 140 | GAA850 confirm 44
CSc1ccc(CC(=O)N2CCC(n3nccc3NC(=O)C3CC3)CC2)cc1	GAA850 FXN act 7.7 | GAA30 FXN cntr 96 | GAA850 confirm 32
Cc1c(C(=O)N2CCCCC2)oc2ccccc12	none
CCc1cccc(NC(=O)c2ccc(Cn3nc(C)cc3C)o2)c1	none
CC1(C)C2CCC(C2)C1(C)NC(=O)CNCC1CCCCC1 (stereo not drawn)	GAA850 FXN act 10.2 | GAA30 FXN cntr 30.2 | GAA850 confirm 14.3
CCOC(=O)CN1C(=O)S/C(=C/C=C/c2ccc(N(C)C)cc2)C1=O	GAA850 FXN act 8.0 | GAA30 FXN cntr 77.6 | GAA850 confirm 33.8
Cc1nn2c(N)c(C#N)cnc2c1-c1ccccc1	GAA850 FXN act 9.0 | GAA30 FXN cntr 37.8 | GAA850 confirm 20.3
CN(Cc1ccccc1)C(=O)[C@@H]1CCCN1	none (no result: GAA850 FXN act, MC4R ag barr, AHR act, MC4R antagonist)
OC(CCN1CC2CCC(CC2)C1)(Cc1ccccc1)c1ccco1 (stereo not drawn)	none (no result: AHR act)
CC1CCN(Cc2c(C(=O)N/N=C/c3cccc(C(F)(F)F)c3)nnn2-c2nonc2N)CC1	none
COc1ccc(-c2ccc(C(=O)NCCc3ccccc3)c3occc23)c(C)c1	none (no result: AHR act)
COc1cc(/C=N/Nc2nc3ccccc3s2)ccc1OC(=O)c1ccccc1F	GAA850 FXN act 9.3, AHR act 78.3 | GAA30 FXN cntr 118.4 | GAA850 confirm 40.9
Cc1c(Cl)ccc2sc(NC(=O)c3ccco3)nc12	GAA850 FXN act 7.7 | GAA30 FXN cntr 104.8 | GAA850 confirm 37.5
CCc1ccc2c(c1)cc(CN(C(=S)Nc1ccccc1)C1CC1)c1nnnn12	none
Nc1c(C=C2C=CC(=O)C=C2)c(=O)nc2snc(SCc3ccccc3)n12	GAA850 FXN act 7.7 | GAA30 FXN cntr 59 | GAA850 confirm 15
O=C1C(c2ccccc2)C2C=CC(C2)N1O (stereo not drawn)	none (no result: AHR act)
CC(=NNC(=S)N(Cc1ccccn1)Cc1ccccn1)c1cnccn1	GAA850 FXN act 12 (no result: AHR act) | GAA30 FXN cntr inactive | GAA850 confirm inactive
CNc1c(C(=O)O)ccc2c1C(=O)c1ccccc1C2=O	none
CCOC(=O)[C@@H](C)N(Cc1ccc(OC)cc1)S(=O)(=O)N(Cc1ccccc1)[C@H](C(=O)OC)C(C)C	GAA850 FXN act 10.7 | GAA30 FXN cntr inactive | GAA850 confirm 21.3
Cc1ccc(N2C(=O)N3[C@H](c4cccc(C)c4)[C@@H]4C(=O)N(Cc5ccccc5)C(=O)[C@@H]4[C@]3(C)C2=O)cc1	GAA850 FXN act 7.6 | GAA30 FXN cntr inactive | GAA850 confirm 8.5
Cc1ccc(NC(=O)CN(C)S(=O)(=O)c2cccs2)c(Br)c1	none
O=C(CSc1ccc(Cl)cc1)NC(=O)c1ccccc1	none
Oc1ccc2c(ccc3[nH]cnc32)c1	none
N#Cc1c(-c2ccccc2)cc(C2CC2)nc1N	GAA850 FXN act 8.3 | GAA30 FXN cntr inactive | GAA850 confirm 9.5
